Experimental data reported in ChEMBL document CHEMBL2396581, “20(S)-Protopanaxadiol (PPD) analogues chemosensitize multidrug-resistant cancer cells to clinical anticancer drugs” (Bioorg Med Chem, 2013).
Each block holds one molecule with its values, some of them ahead of it.

Key:
Type in all cases: cell-based
[1] = target: T1, ATP-dependent translocase ABCB1 (Homo sapiens, UniProt P08183); assay: Inhibition of p-gp in human KB/VCR cells assessed as potentiation of 1 uM docetaxel-induced cytotoxicity at 5 uM after 72 hrs by MTT assay
T1 sequence (P08183 whole entry): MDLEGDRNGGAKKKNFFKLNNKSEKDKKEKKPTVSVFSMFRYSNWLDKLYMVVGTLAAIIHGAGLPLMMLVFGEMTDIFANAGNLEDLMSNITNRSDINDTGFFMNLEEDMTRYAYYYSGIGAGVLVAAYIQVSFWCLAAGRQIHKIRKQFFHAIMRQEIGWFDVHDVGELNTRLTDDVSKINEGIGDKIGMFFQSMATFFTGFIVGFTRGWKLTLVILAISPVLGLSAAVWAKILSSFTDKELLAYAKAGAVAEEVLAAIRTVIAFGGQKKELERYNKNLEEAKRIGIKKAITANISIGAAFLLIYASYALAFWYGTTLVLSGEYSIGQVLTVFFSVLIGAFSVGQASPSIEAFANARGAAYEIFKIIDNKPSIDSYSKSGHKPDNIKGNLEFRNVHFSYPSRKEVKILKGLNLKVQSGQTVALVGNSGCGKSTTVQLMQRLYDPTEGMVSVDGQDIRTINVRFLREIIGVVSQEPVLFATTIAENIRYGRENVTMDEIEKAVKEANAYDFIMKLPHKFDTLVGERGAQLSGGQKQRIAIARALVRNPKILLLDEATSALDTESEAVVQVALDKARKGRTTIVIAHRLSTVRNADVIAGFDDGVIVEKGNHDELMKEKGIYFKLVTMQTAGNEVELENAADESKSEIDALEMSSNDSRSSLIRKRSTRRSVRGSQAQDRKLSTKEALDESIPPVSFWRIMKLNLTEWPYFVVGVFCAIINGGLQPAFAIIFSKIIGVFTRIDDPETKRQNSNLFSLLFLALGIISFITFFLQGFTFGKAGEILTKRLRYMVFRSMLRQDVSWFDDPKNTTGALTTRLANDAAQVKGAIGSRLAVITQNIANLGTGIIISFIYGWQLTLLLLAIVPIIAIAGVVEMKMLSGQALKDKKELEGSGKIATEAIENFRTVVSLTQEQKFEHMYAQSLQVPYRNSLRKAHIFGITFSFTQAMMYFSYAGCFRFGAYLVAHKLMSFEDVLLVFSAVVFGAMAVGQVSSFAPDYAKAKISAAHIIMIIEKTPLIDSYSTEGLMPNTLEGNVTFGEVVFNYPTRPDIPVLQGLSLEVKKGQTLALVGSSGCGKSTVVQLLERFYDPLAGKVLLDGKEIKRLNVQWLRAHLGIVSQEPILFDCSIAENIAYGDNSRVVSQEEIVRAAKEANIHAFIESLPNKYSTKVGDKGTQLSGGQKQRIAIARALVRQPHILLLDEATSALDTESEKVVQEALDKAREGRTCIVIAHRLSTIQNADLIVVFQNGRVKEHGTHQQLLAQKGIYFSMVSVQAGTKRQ
In short: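 KBvcr cells seeded at 5 × 10^3 per well were cotreated with 5 μM compound and 1 μM docetaxel for 72 h. Survival (%) was read by MTT and compared with wells without docetaxel.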

[2] = target: T1, ATP-dependent translocase ABCB1; assay: Inhibition of p-gp in human KB/VCR cells assessed as potentiation of 1 uM docetaxel-induced cytotoxicity at 5 uM after 72 hrs by MTT assay relative to verapamil
[3] = target: T1, ATP-dependent translocase ABCB1; assay: Inhibition of p-gp in human KB/VCR cells assessed as intracellular accumulation of adriamycin at 5 uM after 3 hrs by fluorescence assay relative to control
In short: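 KBvcr cells plated at 1 × 10^5 per well were given ADM (final 10 μM) with 5 μM compound for 3 h. After ice-cold PBS wash and lysis in 1% SDS, intrinsic ADM fluorescence (ex 485/em 590 nm) was read. Results are expressed as a ratio to the ADM-only control, mean ± SD, n = 3.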

[4] = target: T1, ATP-dependent translocase ABCB1; assay: Inhibition of p-gp in human KB/VCR cells assessed as potentiation of vincristine-induced cytotoxicity at 5 uM after 72 hrs by MTT assay relative to verapamil
[5] = target: T1, ATP-dependent translocase ABCB1; assay: Inhibition of p-gp in human KB/VCR cells assessed as intracellular accumulation of rhodamine123 at 3 uM after 2 hrs by microplate fluorometric analysis
In short: (§1)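 KBvcr cells plated at 1 × 10^5 per well were pretreated with graded compound concentrations, then given Rhodamine123 10 μM for 2 h at 37 °C. Cells were washed with ice-cold PBS and lysed in 1% SDS. Fluorescence (ex 494/em 517 nm) was read on a microplate fluorometer and compared with untreated cells. Three independent experiments.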

[6] = target: T1, ATP-dependent translocase ABCB1; assay: Inhibition of p-gp in human KB/VCR cells assessed as intracellular accumulation of rhodamine123 after 2 hrs by microplate fluorometric analysis
In short: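 KBvcr cells plated at 1 × 10^5 per well and incubated 2 h at 37 °C in CO2 incubator with 10 μM Rhodamine123, with or without test compounds. Cells washed with ice-cold PBS, then lysed in 1% SDS/PBS. Fluorescence read at ex 494/em 517 nm. Accumulation ratio taken relative to untreated cells. Mean SD of three independent experiments.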

[7] = target: T1, ATP-dependent translocase ABCB1; assay: Inhibition of p-gp in human KB/VCR cells assessed as potentiation of adriamycin-induced cytotoxicity at 5 uM after 72 hrs by MTT assay relative to verapamil
[8] = target: T1, ATP-dependent translocase ABCB1; assay: Inhibition of p-gp in human KB/VCR cells assessed as potentiation of 100 nM docetaxel-induced cytotoxicity after 72 hrs by MTT assay
In short: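 KBvcr cells cultured 72 h with fixed 100 nM docetaxel and graded modulator concentrations. Viability read by MTT, formazan at 490 nm. EC50 calculated from dose–response. Mean SD of three independent experiments.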

[9] = target: T1, ATP-dependent translocase ABCB1; assay: Inhibition of p-gp in human KB/VCR cells assessed as intracellular accumulation of rhodamine123 at 2 uM after 2 hrs by microplate fluorometric analysis; in short: as §1
[10] = target: T1, ATP-dependent translocase ABCB1; assay: Inhibition of p-gp in human KB/VCR cells assessed as intracellular accumulation of rhodamine123 at 0.5 uM after 2 hrs by microplate fluorometric analysis; in short: as §1
[11] = Cytotoxicity against human KB/VCR cells assessed as cell viability at 5 uM after 72 hrs by MTT assay
In short: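 KB/VCR cells in DMEM with 10% FBS and penicillin/streptomycin, 37 °C, 5% CO2. Cells were allowed to attach for 12 h, then exposed to compound for 72 h. MTT was added for 4 h and formazan read at 490 nm.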

[12] = target: T1, ATP-dependent translocase ABCB1; assay: Inhibition of p-gp in human KB/VCR cells assessed as potentiation of vincristine-induced cytotoxicity at 5 uM after 72 hrs by MTT assay
[13] = target: T1, ATP-dependent translocase ABCB1; assay: Inhibition of p-gp in human KB/VCR cells assessed as potentiation of adriamycin-induced cytotoxicity at 5 uM after 72 hrs by MTT assay
[14] = target: T1, ATP-dependent translocase ABCB1; assay: Inhibition of p-gp in human KB/VCR cells assessed as intracellular accumulation of rhodamine123 at 1 uM after 2 hrs by microplate fluorometric analysis; in short: as §1

SMILES: CC1(C)[C@@H](O)CC[C@]2(C)[C@H]3C[C@@H](O)[C@@H]4[C@@H]([C@@](C)(O)CCCNCCCO)CC[C@@]4(C)[C@]3(C)CC[C@@H]12
inhibition (INH) [1]: Not Active

SMILES: CC1(C)[C@@H](O)CC[C@]2(C)[C@H]3C[C@@H](O)[C@@H]4[C@@H]([C@@](C)(O)CCCNCc5ccccc5)CC[C@@]4(C)[C@]3(C)CC[C@@H]12
fold change (FC) [2]: 1.5
fold change (FC) [3]: 1.3
fold change (FC) [4]: 1.3
RFU [5]: 95300
inhibition (INH) [6]: Dose-dependent effect
fold change (FC) [7]: 1.3
inhibition (INH) [8]: Dose-dependent effect
inhibition (INH) [1]: Active
RFU [9]: 57000
RFU [10]: 39800

SMILES: CC1(C)[C@@H](O)CC[C@]2(C)[C@H]3C[C@@H](O)[C@@H]4[C@@H]([C@@](C)(O)CCCNCc5ccc(Cl)cc5)CC[C@@]4(C)[C@]3(C)CC[C@@H]12
inhibition (INH) [1]: Active
Activity [11]: Toxic

SMILES: CCCNCCC[C@](C)(O)[C@H]1CC[C@]2(C)[C@@H]1[C@H](O)C[C@@H]1[C@@]3(C)CC[C@H](O)C(C)(C)[C@@H]3CC[C@]12C
inhibition (INH) [1]: Not Active

SMILES: CC1(C)[C@@H](O)CC[C@]2(C)[C@H]3C[C@@H](O)[C@@H]4[C@@H]([C@@](C)(O)CCCNCCN5CCNCC5)CC[C@@]4(C)[C@]3(C)CC[C@@H]12
inhibition (INH) [1]: Not Active

SMILES: CC(C)=CCC[C@](C)(O)[C@H]1CC[C@]2(C)[C@@H]1[C@H](O)C[C@@H]1[C@@]3(C)CC[C@H](O)C(C)(C)[C@@H]3CC[C@]12C
inhibition (INH) [1]: Not Active
Activity [11]: Non-toxic

SMILES: CCNCCC[C@](C)(O)[C@H]1CC[C@]2(C)[C@@H]1[C@H](O)C[C@@H]1[C@@]3(C)CC[C@H](O)C(C)(C)[C@@H]3CC[C@]12C
inhibition (INH) [1]: Not Active

SMILES: CC1(C)[C@@H](O)CC[C@]2(C)[C@H]3C[C@@H](O)[C@@H]4[C@@H]([C@@](C)(O)CCCNCc5ccc(F)cc5)CC[C@@]4(C)[C@]3(C)CC[C@@H]12
inhibition (INH) [1]: Active
Activity [11]: Toxic

SMILES: CC1(C)[C@@H](O)CC[C@]2(C)[C@H]3C[C@@H](O)[C@@H]4[C@@H]([C@@](C)(O)CCCNCc5ccncc5)CC[C@@]4(C)[C@]3(C)CC[C@@H]12
inhibition (INH) [1]: Active

fold change (FC) [3]: 1.3
SMILES: CC1(C)[C@@H](O)CC[C@]2(C)[C@H]3C[C@@H](O)[C@@H]4[C@@H]([C@@](C)(O)CCCNCCc5ccc([N+](=O)[O-])cc5)CC[C@@]4(C)[C@]3(C)CC[C@@H]12
inhibition (INH) [1]: Active
Activity [11]: Toxic

SMILES: CC(C)(C)NCCC[C@](C)(O)[C@H]1CC[C@]2(C)[C@@H]1[C@H](O)C[C@@H]1[C@@]3(C)CC[C@H](O)C(C)(C)[C@@H]3CC[C@]12C
inhibition (INH) [1]: Not Active

SMILES: CC(C)NCCC[C@](C)(O)[C@H]1CC[C@]2(C)[C@@H]1[C@H](O)C[C@@H]1[C@@]3(C)CC[C@H](O)C(C)(C)[C@@H]3CC[C@]12C
inhibition (INH) [1]: Not Active

SMILES: CC1(C)[C@@H](O)CC[C@]2(C)[C@H]3C[C@@H](O)[C@@H]4[C@@H]([C@@](C)(O)CCCNCc5ccccn5)CC[C@@]4(C)[C@]3(C)CC[C@@H]12
inhibition (INH) [1]: Active

fold change (FC) [3]: 1.3
SMILES: CC1(C)[C@@H](O)CC[C@]2(C)[C@H]3C[C@@H](O)[C@@H]4[C@@H]([C@@](C)(O)CCCNCCCc5ccccc5)CC[C@@]4(C)[C@]3(C)CC[C@@H]12
inhibition (INH) [1]: Active
Activity [11]: Toxic

SMILES: CC1(C)[C@@H](O)CC[C@]2(C)[C@H]3C[C@@H](O)[C@@H]4[C@@H]([C@@](C)(O)CCCNCCCn5ccnc5)CC[C@@]4(C)[C@]3(C)CC[C@@H]12
inhibition (INH) [1]: Not Active

SMILES: CNCCC[C@](C)(O)[C@H]1CC[C@]2(C)[C@@H]1[C@H](O)C[C@@H]1[C@@]3(C)CC[C@H](O)C(C)(C)[C@@H]3CC[C@]12C
inhibition (INH) [1]: Not Active

SMILES: COc1ccc(CNCCC[C@](C)(O)[C@H]2CC[C@]3(C)[C@@H]2[C@H](O)C[C@@H]2[C@@]4(C)CC[C@H](O)C(C)(C)[C@@H]4CC[C@]23C)cc1
inhibition (INH) [1]: Active

fold change (FC) [3]: 1.3
SMILES: CC1(C)[C@@H](O)CC[C@]2(C)[C@H]3C[C@@H](O)[C@@H]4[C@@H]([C@@](C)(O)CCCNCCc5ccc(Cl)cc5)CC[C@@]4(C)[C@]3(C)CC[C@@H]12
inhibition (INH) [1]: Active
Activity [11]: Toxic

SMILES: COc1ccc(CNCCC[C@](C)(O)[C@H]2CC[C@]3(C)[C@@H]2[C@H](O)C[C@@H]2[C@@]4(C)CC[C@H](O)C(C)(C)[C@@H]4CC[C@]23C)cc1OC
inhibition (INH) [1]: Active

SMILES: CC1(C)[C@@H](O)CC[C@]2(C)[C@H]3C[C@@H](O)[C@@H]4[C@@H]([C@@](C)(O)CCCNCCc5ccc6c(c5)OCO6)CC[C@@]4(C)[C@]3(C)CC[C@@H]12
inhibition (INH) [1]: Active

fold change (FC) [3]: 1.3
SMILES: CC1(C)[C@@H](O)CC[C@]2(C)[C@H]3C[C@@H](O)[C@@H]4[C@@H]([C@@](C)(O)CCCNCc5cccnc5)CC[C@@]4(C)[C@]3(C)CC[C@@H]12
inhibition (INH) [1]: Active
inhibition (INH) [12]: Active
inhibition (INH) [13]: Active

SMILES: C[C@H](NCCC[C@](C)(O)[C@H]1CC[C@]2(C)[C@@H]1[C@H](O)C[C@@H]1[C@@]3(C)CC[C@H](O)C(C)(C)[C@@H]3CC[C@]12C)c1ccccc1
inhibition (INH) [1]: Active
Activity [11]: Toxic

fold change (FC) [3]: 1.3
RFU [14]: 48700
RFU [5]: 105300
inhibition (INH) [6]: Dose-dependent effect
RFU [9]: 63700
RFU [10]: 43200
SMILES: CC1(C)[C@@H](O)CC[C@]2(C)[C@H]3C[C@@H](O)[C@@H]4[C@@H]([C@@](C)(O)CCCNCCc5ccccc5)CC[C@@]4(C)[C@]3(C)CC[C@@H]12
fold change (FC) [2]: 2.6
fold change (FC) [4]: 1.8
fold change (FC) [7]: 1.4
inhibition (INH) [8]: Dose-dependent effect
inhibition (INH) [1]: Active

SMILES: CC1(C)[C@@H](O)CC[C@]2(C)[C@H]3C[C@@H](O)[C@@H]4[C@@H]([C@@](C)(O)CCCNC5CC5)CC[C@@]4(C)[C@]3(C)CC[C@@H]12
inhibition (INH) [1]: Not Active

fold change (FC) [3]: 1.3
SMILES: COc1ccc(CCNCCC[C@](C)(O)[C@H]2CC[C@]3(C)[C@@H]2[C@H](O)C[C@@H]2[C@@]4(C)CC[C@H](O)C(C)(C)[C@@H]4CC[C@]23C)cc1OC
inhibition (INH) [1]: Active
inhibition (INH) [12]: Active
inhibition (INH) [13]: Active

RFU [14]: 46100
RFU [5]: 98700
RFU [9]: 53000
RFU [10]: 35900
SMILES: COc1ccc(CCN(C)CCC[C@@](C#N)(c2ccc(OC)c(OC)c2)C(C)C)cc1OC

SMILES: COc1ccc(NCCC[C@](C)(O)[C@H]2CC[C@]3(C)[C@@H]2[C@H](O)C[C@@H]2[C@@]4(C)CC[C@H](O)C(C)(C)[C@@H]4CC[C@]23C)cc1
inhibition (INH) [1]: Not Active
